The values below come from ChEMBL document CHEMBL5252656, “Cyclic Peptidic Furin Inhibitors Developed by Combinatorial Chemistry” (ACS Med Chem Lett, 2023).

The source made the active and inactive calls. The calls are words filed in the database; no cut-off is given here. Bridge positions count the residues as written; N and C are the ends. Peptide text beside a SMILES is read from it.

Data set [1] deals with T1, Transmembrane protease serine 6 (Homo sapiens) (UniProt Q8IU80).
T1 sequence (whole entry): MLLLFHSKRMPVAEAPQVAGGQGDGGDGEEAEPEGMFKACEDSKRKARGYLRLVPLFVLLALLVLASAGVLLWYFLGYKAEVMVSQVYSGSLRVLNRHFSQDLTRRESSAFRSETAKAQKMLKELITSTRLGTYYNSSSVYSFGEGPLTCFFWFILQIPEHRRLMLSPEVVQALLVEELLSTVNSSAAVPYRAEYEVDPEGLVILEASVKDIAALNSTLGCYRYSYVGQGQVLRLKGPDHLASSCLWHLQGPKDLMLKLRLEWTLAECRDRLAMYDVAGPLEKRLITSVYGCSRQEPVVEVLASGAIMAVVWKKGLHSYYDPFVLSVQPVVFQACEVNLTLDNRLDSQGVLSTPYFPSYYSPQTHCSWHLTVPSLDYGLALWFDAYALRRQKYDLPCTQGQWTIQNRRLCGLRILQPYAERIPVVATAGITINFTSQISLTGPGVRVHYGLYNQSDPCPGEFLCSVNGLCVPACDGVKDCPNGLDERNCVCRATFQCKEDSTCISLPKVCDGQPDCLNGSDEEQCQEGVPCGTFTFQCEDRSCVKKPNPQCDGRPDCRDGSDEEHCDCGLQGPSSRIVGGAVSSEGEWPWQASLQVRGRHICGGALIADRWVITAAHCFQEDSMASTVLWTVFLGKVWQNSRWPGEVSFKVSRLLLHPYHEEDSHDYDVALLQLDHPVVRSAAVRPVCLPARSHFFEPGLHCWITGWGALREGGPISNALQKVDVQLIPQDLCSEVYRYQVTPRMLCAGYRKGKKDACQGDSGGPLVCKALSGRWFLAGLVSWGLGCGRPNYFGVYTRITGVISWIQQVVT
Description: Inhibition of recombinant human matriptase 2 using Boc-Gln-Ala-Arg-AMC as substrate at 3.85 to 385 nM preincubated for 30 mins followed by substrate addition and measured for 40 mins by microplate reader method. As to conditions: dose 3.85-385 nM, time 70.0 min. In outline: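 Recombinant human matriptase-2 (1.51 U/mL) in 50 mM Tris-Cl pH 8.3, 150 mM NaCl, 0.01% Triton X-100 was preincubated with compound 30 min at 37 °C. Boc-QAR-AMC (5 μM final) was then added; fluorescence (ex 380/em 450 nm) read ≥40 min. % inhibition vs no-inhibitor control.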

Data set [2] concerns the target Furin (Homo sapiens) (UniProt P09958). Description: Inhibition of human furin in human PANC-1 cells assessed as release of fluorescent AMC using Pyr-Arg-Thr-Arg-AMC as substrate preincubated for 30 mins followed by substrate addition by plate reader analysis. The data set is classed as cell-based. Further details: concentration or dose not given beside the values. The gist of the method:
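PANC-1 lysate (DMEM/10% FBS culture, protease-inhibitor cocktail extraction) was diluted 10-fold in 100 mM HEPES, 1 mM CaCl2, pH 7.5, then warmed 15 min at 37 °C. Peptide (100 μM final) was added for 30 min at 37 °C, then Pyr-RTR-AMC substrate (100 μM final). AMC release was monitored over time; % inhibition relative to no-inhibitor control.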

Data set [3] has the same target. Description: Inhibition of human furin in human PANC-1 cells assessed as release of fluorescent AMC using Pyr-Arg-Thr-Arg-AMC as substrate preincubated for 10 mins in presence of SFTI-1 then incubation with ligand for 30 mins followed by substrate addition by plate reader analysis. The data set is classed as cell-based. To be noted: time 40.0 min. The gist of the method: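 PANC-1 cells grown in DMEM with 10% FBS and 1% P/S at 37 °C, 5% CO2. Cell lysate was prepared in protease inhibitor cocktail and diluted 10-fold in pH 7.5 HEPES/CaCl2 buffer. It was given SFTI-1 (100 μM final) for 10 min at 37 °C, then peptide (100 μM final) for 30 min, then Pyr-RTR-AMC (100 μM final). AMC release was followed; % inhibition vs no-inhibitor control.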

The target is the same in data set [4]. Description: Inhibition of recombinant human furin using Pyr-Arg-Thr-Lys-Arg-AMC as substrate at 2.4 nM preincubated for 30 mins followed by substrate addition and measured for 40 mins by microplate reader method. As to conditions: time 70.0 min.
The nature of data set [5]: Stability in human serum assessed as parent compound remaining at 1.54 mM and measured after 24 hrs by MALDI-MS analysis. The data set is classed as ADME, cell-free. In outline:
(§1)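 Peptide stock (1.54 mM) was diluted 10-fold into human serum and held at 37 °C. Samples were taken at 0, 1, 2, 3, 5 and 24 h, precipitated with equal volume acetonitrile and centrifuged 10 min. Supernatant was analysed by RP-HPLC (C18, 10–90% B over 40 min) and MALDI-TOF MS.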

Data set [6] can be described thus: Stability in human serum assessed as parent compound remaining at 1.54 mM and measured after 24 hrs by RP-HPLC analysis. The data set is classed as ADME, cell-free. In outline:
as §1

In data set [7] the target is Furin (Homo sapiens) (UniProt P09958). Description: Inhibition of recombinant human furin using Pyr-Arg-Thr-Lys-Arg-AMC as substrate at 24 nM preincubated for 30 mins followed by substrate addition and measured for 40 mins by microplate reader method. As to conditions: time 70.0 min.
Chain of Furin (Homo sapiens) (P09958 whole entry): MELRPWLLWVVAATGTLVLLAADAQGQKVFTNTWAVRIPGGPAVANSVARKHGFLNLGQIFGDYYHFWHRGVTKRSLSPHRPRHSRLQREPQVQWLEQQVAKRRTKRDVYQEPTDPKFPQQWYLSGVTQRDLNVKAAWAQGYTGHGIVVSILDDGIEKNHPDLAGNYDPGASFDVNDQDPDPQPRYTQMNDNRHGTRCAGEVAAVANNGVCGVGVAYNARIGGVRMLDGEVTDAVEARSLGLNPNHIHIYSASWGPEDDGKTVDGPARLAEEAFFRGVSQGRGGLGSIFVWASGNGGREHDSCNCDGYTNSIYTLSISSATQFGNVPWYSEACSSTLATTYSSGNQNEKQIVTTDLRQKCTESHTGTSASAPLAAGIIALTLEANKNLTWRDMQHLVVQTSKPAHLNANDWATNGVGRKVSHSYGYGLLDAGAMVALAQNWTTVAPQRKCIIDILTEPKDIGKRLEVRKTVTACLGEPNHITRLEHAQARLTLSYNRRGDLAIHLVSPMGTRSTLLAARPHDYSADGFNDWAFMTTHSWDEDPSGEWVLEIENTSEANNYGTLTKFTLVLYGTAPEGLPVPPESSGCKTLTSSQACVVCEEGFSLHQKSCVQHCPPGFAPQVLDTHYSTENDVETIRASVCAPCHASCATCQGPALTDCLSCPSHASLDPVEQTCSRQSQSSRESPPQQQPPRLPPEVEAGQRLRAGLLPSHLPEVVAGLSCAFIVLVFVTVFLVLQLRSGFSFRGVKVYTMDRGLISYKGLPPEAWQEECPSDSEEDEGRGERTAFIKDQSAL
The target is the same in data set [8]. Description: Inhibition of recombinant human furin using Pyr-Arg-Thr-Lys-Arg-AMC as substrate at 77 nM preincubated for 30 mins followed by substrate addition and measured for 40 mins by microplate reader method. As to conditions: time 70.0 min.

As for `CC[C@H](C)[C@@H]1NC(=O)[C@@H]2CCCN2C(=O)[C@@H]2CCCN2C(=O)[C@H]([C@@H](C)CC)NC(=O)[C@H](CO)NC(=O)[C@H](CCCCN)NC(=O)[C@H](CCCCN)NC(=O)[C@@H]2CSSC[C@H](NC1=O)C(=O)N[C@@H](Cc1ccccc1)C(=O)N[C@@H](CCCCN)C(=O)N[C@@H](CCCNC(=N)N)C(=O)N[C@@H](CCCNC(=N)N)C(=O)N2` (cyclo(KRRCKKSIPPICF); disulfide 4-12), the inhibition (as a rule, the drop in the measured response relative to a control, in per cent) in data set [1] was “inactive”. Further, the inhibition is 64.8% at Furin (Homo sapiens) [2], 45.9% at Furin (Homo sapiens) [3] and 40.2% at Furin (Homo sapiens) [4].
For `CC[C@H](C)[C@@H]1NC(=O)[C@@H]2CCCN2C(=O)[C@@H]2CCCN2C(=O)[C@H]([C@@H](C)CC)NC(=O)[C@H](CO)NC(=O)[C@H](CCCCN)NC(=O)[C@H](CCCCN)NC(=O)[C@@H]2CSSC[C@H](NC1=O)C(=O)N[C@@H](Cc1ccccc1)C(=O)N[C@@H](CCCNC(=N)N)C(=O)N[C@@H](CCCNC(=N)N)C(=O)N[C@@H](CCCNC(=N)N)C(=O)N2` (cyclo(RRRCKKSIPPICF); disulfide 4-12), in that order: “inactive”, 58.8%, 45.2% and 34.7%.
For the compound `CC[C@H](C)[C@@H]1NC(=O)[C@@H]2CCCN2C(=O)[C@@H]2CCCN2C(=O)[C@H]([C@@H](C)CC)NC(=O)[C@H](CO)NC(=O)[C@H](CCCCN)NC(=O)[C@H](CCCCN)NC(=O)[C@@H](NC(=O)[C@H](CCCNC(=N)N)NC(=O)[C@@H](N)CCCCN)CSSC[C@@H](C(=O)N[C@@H](Cc2ccccc2)C(N)=O)NC1=O` (H-KRCKKSIPPICF-NH2; disulfide 3-11), the inhibition result in data set [1] is “inactive”. Also, the Stability result in data set [5] and in data set [6] was “Stable” throughout. Moreover, the figures for the inhibition on Furin (Homo sapiens) [2] and on Furin (Homo sapiens) [3] were 50.4% and 34.7%, respectively.
On to `CC[C@H](C)[C@@H]1NC(=O)[C@@H]2CCCN2C(=O)[C@@H]2CCCN2C(=O)[C@H]([C@@H](C)CC)NC(=O)[C@H](CO)NC(=O)[C@H](CCCCN)NC(=O)[C@H](CCCCN)NC(=O)[C@@H](NC(=O)[C@H](CCCNC(=N)N)NC(=O)[C@H](CCCNC(=N)N)NC(=O)[C@@H](N)CCCCN)CSSC[C@@H](C(=O)N[C@@H](Cc2ccccc2)C(N)=O)NC1=O` (H-KRRCKKSIPPICF-NH2; disulfide 4-12), for which the inhibition amounted to 3.98% on Furin (Homo sapiens) [7], 0.1% at Furin (Homo sapiens) [8] and 66.5% on Furin (Homo sapiens) [4].
Take `CC[C@H](C)[C@@H]1NC(=O)[C@@H]2CCCN2C(=O)[C@@H]2CCCN2C(=O)[C@H]([C@@H](C)CC)NC(=O)[C@H](CO)NC(=O)[C@H](CCCCN)NC(=O)[C@H](CCCCN)NC(=O)[C@@H](NC(=O)[C@H](CCCNC(=N)N)NC(=O)[C@H](CCCNC(=N)N)NC(=O)[C@@H](N)CCCNC(=N)N)CSSC[C@@H](C(=O)N[C@@H](Cc2ccccc2)C(N)=O)NC1=O` (H-RRRCKKSIPPICF-NH2; disulfide 4-12): the inhibition result in data set [1] is “inactive”. The Stability result in data set [5] and in data set [6] was “Stable” throughout. In addition, the values for the inhibition on Furin (Homo sapiens) [2], at Furin (Homo sapiens) [3] and on Furin (Homo sapiens) [4] were 68.3%, 46.6% and 43.7%, respectively.
Regarding `CC[C@H](C)[C@@H]1NC(=O)[C@@H]2CCCN2C(=O)[C@@H]2CCCN2C(=O)[C@H]([C@@H](C)CC)NC(=O)[C@H](CO)NC(=O)[C@H](CCCCN)NC(=O)[C@H](CCCCN)NC(=O)[C@@H](NC(=O)[C@H](CCCNC(=N)N)NC(=O)[C@@H](N)CCCNC(=N)N)CSSC[C@@H](C(=O)N[C@@H](Cc2ccccc2)C(N)=O)NC1=O` (H-RRCKKSIPPICF-NH2; disulfide 3-11), the inhibition was determined as 6.02% on Furin (Homo sapiens) [7], 0.2% on Furin (Homo sapiens) [8] and 63% on Furin (Homo sapiens) [4].
Regarding `CC[C@H](C)[C@@H]1NC(=O)[C@@H]2CCCN2C(=O)[C@@H]2CCCN2C(=O)[C@H]([C@@H](C)CC)NC(=O)[C@H](CO)NC(=O)[C@H](CCCCN)NC(=O)[C@H]([C@H](C)O)NC(=O)[C@@H]2CSSC[C@H](NC1=O)C(=O)N[C@@H](Cc1ccccc1)C(=O)N1CCC[C@H]1C(=O)N[C@H](C(=O)O)CC(=O)NC(=N)NCCC[C@@H](C(N)=O)C(=O)N2`, the inhibition at Furin (Homo sapiens) [2] worked out at 98.4%.
Take `CC[C@H](C)[C@@H]1NC(=O)[C@@H]2CCCN2C(=O)[C@@H]2CCCN2C(=O)[C@H]([C@@H](C)CC)NC(=O)[C@H](CO)NC(=O)[C@H](CCCCN)NC(=O)[C@H](CCCCN)NC(=O)[C@@H]2CSSC[C@H](NC1=O)C(=O)N[C@@H](Cc1ccccc1)C(=O)N[C@@H](CCCNC(=N)N)C(=O)N[C@@H](CCCNC(=N)N)C(=O)N2` (cyclo(CFRRCKKSIPPI); disulfide 1-5): the results for the inhibition at Furin (Homo sapiens) [7], at Furin (Homo sapiens) [8] and on Furin (Homo sapiens) [4] were 46.1%, 3.72% and 97.2%, respectively.
